Measurements from article PMC7670640 (Pharmacology Research & Perspectives, 2020).

Columns and labels:
[1] = Single ascending dose part; type: in vivo, human
Method in brief: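 Healthy men in an interlocking two-cohort, four-period crossover. Each period was randomized 3:1 (6 active, 2 placebo); each participant received three ascending single oral doses and one placebo, each after a moderate-fat meal (~600 calories, ~30% fat). Two sentinel participants per period were dosed first, with a 24-h safety review before the rest. Monitoring covered AEs, vitals, ECGs, labs, physical exams, and GI/hepatobiliary abnormalities. AEs were MedDRA-coded and summarized descriptively.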

[2] = Single ascending dose part; type: in vivo, human; details: for AUC / Cmax / Tmax / half-life: human, plasma, oral
Method in brief: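 Healthy men received a single oral dose of test compound after a moderate-fat meal (~600 calories, ~30% from fat). Plasma was taken from ~2 mL whole blood and assayed by HPLC-MS/MS. Cmax, tmax, AUC0-∞, AUC0-24 and terminal half-life came from standard noncompartmental analysis. Dose proportionality was assessed with a power model and ANOVA.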

[3] = Relative bioavailability study: safety and tolerability; type: in vivo, human
[4] = Lowest observed adverse effect level in dogs; type: in vivo
HIV‐1 subtypes = assay: Inhibition across HIV‐1 subtypes; details: background statement, no reference given
[5] = Part 1, across all drug doses in the 20 participants

## C=C(C)[C@@H]1CC[C@]2(NCCN3CCS(=O)(=O)CC3)CC[C@]3(C)[C@H](CC[C@@H]4[C@@]5(C)CC=C(C6=CC[C@@](CF)(C(=O)O)CC6)C(C)(C)[C@@H]5CC[C@]43C)[C@@H]12 [GSK3640254]
[1]; [5]
  most common AEs: contact dermatitis, number of events: five
  most common AEs: diarrhea, number of events: four
  most common AEs: dizziness, number of events: four
  most common AEs: headache, number of events: eight
  most common AEs: nasopharyngitis, number of events: three
[1]; Part 1, eleven GI AEs in six participants
  participants reporting GI AEs: 30%
[1]; across both parts of the study (total includes placebo periods per Table 3)
  adverse drug reactions, number: 12
[1]; across doses in either part of the study
  trends in laboratory values or vital sign parameters: no clinically significant trends in laboratory values or vital sign parameters
[1]; single and multiple ascending doses
  deaths or serious AEs: no deaths or serious AEs were reported
[1]; single dose 1 mg (N = 6)
  Adverse event: Any event: 3 (50) n (%)
  Adverse event: Contact dermatitis: 1 (17) n (%)
  Adverse event: Cough: 0 n (%)
  Adverse event: Diarrhea: 0 n (%)
  Adverse event: Dizziness: 1 (17) n (%)
  Adverse event: Gastrointestinal disorders: 1 (17) n (%)
  Adverse event: Headache: 1 (17) n (%)
  Adverse event: Increased transaminases: 0 n (%)
  Adverse event: Nasal obstruction: 0 n (%)
  Adverse event: Nasopharyngitis: 0 n (%)
  Adverse event: Nightmare: 0 n (%)
  Adverse event: Viral infection: 0 n (%)
  Adverse event: Vomiting: 0 n (%)
[1]; single dose 3 mg (N = 6)
  Adverse event: Any event: 2 (33) n (%)
  Adverse event: Contact dermatitis: 1 (17) n (%)
  Adverse event: Cough: 0 n (%)
  Adverse event: Diarrhea: 0 n (%)
  Adverse event: Dizziness: 1 (17) n (%)
  Adverse event: Gastrointestinal disorders: 0 n (%)
  Adverse event: Headache: 0 n (%)
  Adverse event: Increased transaminases: 0 n (%)
  Adverse event: Nasal obstruction: 0 n (%)
  Adverse event: Nasopharyngitis: 0 n (%)
  Adverse event: Nightmare: 1 (17) n (%)
  Adverse event: Viral infection: 0 n (%)
  Adverse event: Vomiting: 0 n (%)
[1]; single dose 10 mg (N = 6)
  Adverse event: Any event: 4 (67) n (%)
  Adverse event: Contact dermatitis: 1 (17) n (%)
  Adverse event: Cough: 1 (17) n (%)
  Adverse event: Diarrhea: 1 (17) n (%)
  Adverse event: Dizziness: 1 (17) n (%)
  Adverse event: Gastrointestinal disorders: 1 (17) n (%)
  Adverse event: Headache: 1 (17) n (%)
  Adverse event: Increased transaminases: 0 n (%)
  Adverse event: Nasal obstruction: 1 (17) n (%)
  Adverse event: Nasopharyngitis: 1 (17) n (%)
  Adverse event: Nightmare: 0 n (%)
  Adverse event: Viral infection: 1 (17) n (%)
  Adverse event: Vomiting: 0 n (%)
[1]; single dose 30 mg (N = 6)
  Adverse event: Any event: 3 (50) n (%)
  Adverse event: Contact dermatitis: 0 n (%)
  Adverse event: Cough: 0 n (%)
  Adverse event: Diarrhea: 1 (17) n (%)
  Adverse event: Dizziness: 0 n (%)
  Adverse event: Gastrointestinal disorders: 1 (17) n (%)
  Adverse event: Headache: 1 (17) n (%)
  Adverse event: Increased transaminases: 0 n (%)
  Adverse event: Nasal obstruction: 0 n (%)
  Adverse event: Nasopharyngitis: 0 n (%)
  Adverse event: Nightmare: 0 n (%)
  Adverse event: Viral infection: 0 n (%)
  Adverse event: Vomiting: 0 n (%)
[1]; single dose 100 mg (N = 6)
  Adverse event: Any event: 3 (50) n (%)
  Adverse event: Contact dermatitis: 0 n (%)
  Adverse event: Cough: 1 (17) n (%)
  Adverse event: Diarrhea: 2 (33) n (%)
  Adverse event: Dizziness: 0 n (%)
  Adverse event: Gastrointestinal disorders: 2 (33) n (%)
  Adverse event: Headache: 2 (33) n (%)
  Adverse event: Increased transaminases: 0 n (%)
  Adverse event: Nasal obstruction: 0 n (%)
  Adverse event: Nasopharyngitis: 1 (17) n (%)
  Adverse event: Nightmare: 0 n (%)
  Adverse event: Viral infection: 1 (17) n (%)
  Adverse event: Vomiting: 2 (33) n (%)
[1]; single dose 200 mg (N = 6)
  Adverse event: Any event: 4 (67) n (%)
  Adverse event: Contact dermatitis: 1 (17) n (%)
  Adverse event: Cough: 0 n (%)
  Adverse event: Diarrhea: 0 n (%)
  Adverse event: Dizziness: 0 n (%)
  Adverse event: Gastrointestinal disorders: 0 n (%)
  Adverse event: Headache: 1 (17) n (%)
  Adverse event: Increased transaminases: 1 (17) n (%)
  Adverse event: Nasal obstruction: 0 n (%)
  Adverse event: Nasopharyngitis: 0 n (%)
  Adverse event: Nightmare: 0 n (%)
  Adverse event: Viral infection: 0 n (%)
  Adverse event: Vomiting: 0 n (%)
[1]; single dose 400 mg (N = 6)
  Adverse event: Any event: 4 (67) n (%)
  Adverse event: Contact dermatitis: 1 (17) n (%)
  Adverse event: Cough: 0 n (%)
  Adverse event: Diarrhea: 0 n (%)
  Adverse event: Dizziness: 0 n (%)
  Adverse event: Gastrointestinal disorders: 1 (17) n (%)
  Adverse event: Headache: 2 (33) n (%)
  Adverse event: Increased transaminases: 0 n (%)
  Adverse event: Nasal obstruction: 0 n (%)
  Adverse event: Nasopharyngitis: 1 (17) n (%)
  Adverse event: Nightmare: 0 n (%)
  Adverse event: Viral infection: 0 n (%)
  Adverse event: Vomiting: 0 n (%)
[1]; single dose 700 mg (N = 6)
  Adverse event: Any event: 1 (17) n (%)
  Adverse event: Contact dermatitis: 0 n (%)
  Adverse event: Cough: 0 n (%)
  Adverse event: Diarrhea: 0 n (%)
  Adverse event: Dizziness: 1 (17) n (%)
  Adverse event: Gastrointestinal disorders: 0 n (%)
  Adverse event: Headache: 0 n (%)
  Adverse event: Increased transaminases: 0 n (%)
  Adverse event: Nasal obstruction: 0 n (%)
  Adverse event: Nasopharyngitis: 0 n (%)
  Adverse event: Nightmare: 0 n (%)
  Adverse event: Viral infection: 0 n (%)
  Adverse event: Vomiting: 0 n (%)
[2]; 1‐ to 700‐mg single dose range
  dose‐proportionality of Cmax and AUC: approximately dose‐proportional increase in exposure
[2]; 1 mg
  AUC: 57 ng·h/mL
  Cmax: 5 ng/mL
[2]; 1 mg, tmax, median (range), single dose 1 mg, N = 6
  Tmax: 3.5 h
[2]; 3 mg
  AUC: 329 ng·h/mL
  Cmax: 14 ng/mL
[2]; 3 mg, t1/2, geometric mean (%CVb), single dose 3 mg, N = 6
  half-life: 20.5 h
[2]; 3 mg, tmax, median (range), single dose 3 mg, N = 6
  Tmax: 4.5 h
[2]; 10 mg
  AUC: 1230 ng·h/mL
  Cmax: 47 ng/mL
[2]; 10 mg, tmax, median (range), single dose 10 mg, N = 6
  Tmax: 3.5 h
[2]; 30 mg
  AUC: 2990 ng·h/mL
  Cmax: 130 ng/mL
[2]; 30 mg, tmax, median (range), single dose 30 mg, N = 6
  Tmax: 4 h
[2]; 100 mg
  AUC: 8540 ng·h/mL
  Cmax: 372 ng/mL
[2]; 100 mg, tmax, median (range), single dose 100 mg, N = 6
  Tmax: 3.8 h
[2]; 200 mg
  AUC: 15000 ng·h/mL
  Cmax: 579 ng/mL
[2]; 200 mg, tmax, median (range), single dose 200 mg, N = 6
  Tmax: 3 h
[2]; 400 mg
  AUC: 43000 ng·h/mL
  Cmax: 1880 ng/mL
[2]; 400 mg, tmax, median (range), single dose 400 mg, N = 6
  Tmax: 3.3 h
[2]; 700 mg
  AUC: 39700 ng·h/mL
  Cmax: 1720 ng/mL
[2]; 700 mg, tmax, median (range), single dose 700 mg, N = 6
  Tmax: 3.3 h
[2]; estimated half‐life, single‐ and multiple‐dose administration after a moderate‐calorie and ‐fat breakfast
  half-life: 21.2 to 28.4 h
[2]; half‐life, abstract summary of the FTIH study
  half-life: ~24 h
[2]; mean half‐life, 10‐ to 700‐mg single doses
  half-life: ~24 h
[2]; median tmax, after administration, range across doses
  Tmax: 3 to 4.5 h
[2]; single dose
  change in exposure from 400 to 700 mg: no increase in exposure from 400 to 700 mg
[2]; single dose 1 and 3 mg
  time detectable in plasma: up to 48 hours
[2]; single dose 10‐700 mg
  time detectable in plasma: up to 96 hours
[3]; in vivo
  changes in laboratory values, vital signs, or ECG parameters: No clinically significant changes in laboratory values, vital signs, or ECG parameters
[3]; of the 14 total participants, all mild
  participants reporting at least one AE: 50%
[4]; calculated from dog level of 1 mg/kg
  maximum recommended starting dose [MRSD] based on lowest observed adverse effect level in dogs: approximately 3.2 mg
[4]; dogs, absence of a NOAEL in dogs
  lowest observed adverse effect level: 1 mg/kg
HIV‐1 subtypes
  inhibition across HIV‐1 subtypes: broad‐spectrum inhibition across various HIV‐1 subtypes
